Many of the other results were omitted from the sample, so hits are more common in it than they were.
Insulin prom act = activators of insulin promoter-driven GFP, primary screen, imaging, TRM-6 cells (human fetal islet line), eGFP reporter, cell count; 0.81% of 130,000 active; AID 1296, 2008; plate-scaled: unstimulated 0, stimulated control 100; activation, % at 2 µM;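 active means activation at 2 µM above a set limit, confirmed on inspection of the cell images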;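 further: share of cells whose green reporter signal exceeds an intensity cutoff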
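test system = TRM-6 insulin promoter–eGFP reporter cells | benchmarks = stimulated versus unstimulated wells as plate controls | read-out basis = percent cells above green-intensity threshold, converted to percent activation versus plate controls | detection = fixed-cell fluorescence microscopy, eGFP plus Hoechst | incubation = tamoxifen pre-incubation 15 h overnight, then compound exposure 48 h at 37 °C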
Large screens that a line does not name were inactive.

O=C(CCl)N(c1ccc(Cl)cc1)c1c[nH]c2ccccc12	Insulin prom act 257.1
CN(C)S(=O)(=O)c1ccc(C(=O)Nc2ccc(CN3CCCC3)cc2)cc1	none
Cc1cc(C)nc(NC(=O)CSc2nc3ccccc3o2)n1	none
Cc1ccc(Cn2nc(C)c(NC(=O)CCCn3nc(C)c([N+](=O)[O-])c3C)c2C)cc1	none
Cc1cccc(OCC(=O)N/N=C/c2cc([N+](=O)[O-])ccc2N2CCOCC2)c1	none
Nc1nc(SCC(=O)Nc2ccc(Br)cc2F)n[nH]1	none
O=C(Nc1ccc(OCC(F)(F)C(F)F)cc1)c1ccncc1	none
NC(=O)CSCc1nc2ccccc2s1	none
COc1ccc(/C=C/C(=O)Nc2cc(F)ccc2C)cc1S(=O)(=O)N1CCOCC1	none
Cc1cc(C(=O)CSc2nnc(N)s2)c(C)n1CCc1ccc(F)cc1	none
CN(C)S(=O)(=O)c1ccc(C(=O)Nc2ccc(CCC(=O)N3CCCC3)cc2)cc1	Insulin prom act 448.6
CCOC(=O)c1cc(C(C)(C)C)oc1CN	none
Cc1ccc(S(=O)(=O)N2CCN(CC(=O)NC3CCCc4ccccc43)CC2)c(C)c1 (centres undefined)	none
COc1ccc(C(=O)NNC2=NCCCCC2)cc1	none
O=C(NCc1ccc(Cl)cc1)C(=O)NCC(c1cccnc1)N1CCN(c2ccc(F)cc2)CC1 (centres undefined)	Insulin prom act 165
CCOc1ccc2nc(NC(=O)CCC(=O)c3cccs3)sc2c1	none
COc1ccc(C)cc1NC(=O)C(NCC1CCCO1)c1ccccc1 (centres undefined)	none
CCc1cc[n+](-c2nc3ccccc3nc2[N-]S(=O)(=O)c2ccc(Br)s2)cc1	none
Nc1ccc(C#Cc2ccccc2)cc1	Insulin prom act 207
CC(O)C1CCC2C3CC[C@H]4CC(O)CCC4(C)C3CC3(OCCO3)C12C (some centres undefined)	none
Cc1nnc(SCC(=O)NC2CCCCC2)s1	none
CCOC(=O)C1(Cc2ccccc2)CCN(Cc2ccon2)CC1	none
Cc1cccc(C(=O)Nc2ccccc2SCC2CSc3nc4ccccc4c(=O)n32)c1 (centres undefined)	none
O=C(/C=C/c1c(Cl)cccc1Cl)NCCc1ccccc1	none
COc1ccc(C2CC(=O)c3sc(NC(C)=O)nc3C2)cc1 (centres undefined)	none
CS(=O)(=O)N(CCc1ccccc1)CC(=O)NCC1CCCO1 (centres undefined)	none
O=C(COc1ccc([N+](=O)[O-])cc1)Nc1ccncc1	none
COC(=O)C1=C(C)N(CCCC(=O)O)C(=O)NC1c1ccc(-c2ccccc2)cc1 (centres undefined)	none
Cc1occc1-c1nnc(SCC(=O)NCCc2ccccc2)n1C(C)c1ccccc1 (centres undefined)	none
CCOc1ccc(C(=O)NC(=S)Nc2ccccc2N2CCOCC2)cc1Br	none
COc1cc(NC(=S)NCc2ccc(S(N)(=O)=O)cc2)c(OC)cc1Cl	none
CC(C)CC(c1nnnn1C(C)C)N1CCN(c2ccccc2)CC1 (centres undefined)	none
OCCN(Cc1ccccc1)CC1CCCCC1	none
CN(C)S(=O)(=O)c1ccc2oc(SCC(N)=O)nc2c1	none
COc1ccc(NC(=O)c2ccc3c(c2)NC(=O)CO3)cc1OC	none
CCn1ncc(CN2CCCC(CNC(=O)c3ccc(F)cc3)C2)c1C (centres undefined)	none
Cc1ccnc(SCC(=O)c2ccc(Br)cc2)c1C#N	none
Cc1ccc(CNC(=O)C2CCCN(S(=O)(=O)c3c(C)noc3C)C2)cc1 (centres undefined)	none
Cc1cc(Cl)cc(Cl)c1OCCOCCN(C)C	none
COC(=O)c1ccc(Oc2nc(Nc3ccccc3)nc(N(C)C)n2)cc1	Insulin prom act 584.6
CCCCn1nnnc1SCC(=O)NCc1ccccc1	none
COc1cccc(NC(=O)N(CCCN2CCOCC2)C(C)c2cc3ccccc3o2)c1 (centres undefined)	none
CCc1c(C)nc(N)n2c(SCC(=O)N3CCCC(C)C3)nnc12 (centres undefined)	Insulin prom act 181.8
COC(=O)C1=C(C)N(CCCC(=O)O)C(=O)NC1c1cccs1 (centres undefined)	Insulin prom act 295
C=CCn1c(SCC(=O)c2ccc(OC)cc2)nnc1-c1cc2cccc(OC)c2o1	none
CCCNC(=O)NC(=O)CSc1ccc2c(c1)OCCO2	none
CC(Sc1nncs1)C(=O)Nc1ccc2c(c1)OCO2 (centres undefined)	none
CCn1c(SCC(=O)NC(=O)NC(C)(C)C)nc2ccccc21	Insulin prom act 129
CCOC(=O)CSc1ncnc2c1cnn2-c1ccccc1	Insulin prom act 121.4
CCOc1cc(NC(=O)c2ccco2)c(OCC)cc1NC(=O)Cc1cccc(OC)c1	none
CCOC(=O)CCN(Cc1sccc1C)S(=O)(=O)c1ccc(F)cc1	Insulin prom act 77
CCOC(=O)C1=C(C(F)(F)F)Nc2ncnn2C1c1ccc(OC)cc1OC (centres undefined)	none
CC1(c2ccc([N+](=O)[O-])c(CS(=O)(=O)c3ccccc3)c2)OCCO1	Insulin prom act 627
CC(C)n1nnnc1SCC(=O)NCCc1ccccc1	Insulin prom act 75
Cc1ccc(C)c(NC(=O)CN(C)C(=O)COc2ncnc3sccc23)c1	none
O=C1c2ccccc2C(=O)c2c1oc(C(F)(F)F)c2C(=O)c1ccccc1	none
CCOc1ccc(S(=O)(=O)N(CC(=O)N/N=C/c2cccs2)c2ccc(C)cc2)cc1	none
Cc1c(N2C(=O)C(C)SC23C(=O)Nc2ccccc23)c(=O)n(-c2ccccc2)n1C (centres undefined)	none
O=C(Nc1ccccc1N1CCOCC1)c1ccc2c(c1)OCO2	Insulin prom act 367
OCCN(Cc1ccccc1)Cc1cccc(F)c1	Insulin prom act 81
COc1ccccc1NC(=S)NNC(=O)c1ccccc1Br	none
Cc1cc(C(=O)CSc2nnnn2C)c(C)n1CCc1ccc(F)cc1	Insulin prom act 126
Cc1ccc(OCCOCCOc2cccc3cccnc23)c(Br)c1	none
COc1ccc(C(C(=O)Nc2ccc(C(C)C)cc2)N(Cc2ccco2)C(=O)CC2NC(=O)NC2=O)cc1 (centres undefined)	none
CCc1nnc(NC(=O)c2ccc(-c3ccc([N+](=O)[O-])cc3Cl)o2)s1	none
CCOc1ccc(NC(=O)c2nn(-c3ccc(OC)cc3OC)c(=O)c3ccccc23)cc1	none
O=C(COC(=O)c1cccc(C(=O)OCC(=O)NCc2ccc(F)cc2)n1)NCc1ccc(F)cc1	none
O=C(CSc1ncn(-c2ccccc2)n1)Nc1nccs1	none
Cn1c(=O)c2c(nc(SCC(=O)NCc3ccc4c(c3)OCO4)n2Cc2ccc(Cl)cc2)n(C)c1=O	none
Cc1noc(C)c1S(=O)(=O)N1CCC(C(=O)NCCc2ccc(S(N)(=O)=O)cc2)CC1	none
N#Cc1cccc(NC(=S)Nc2ccccc2)c1	none
C(#Cc1ccccc1)C[N+]1(CC#Cc2ccccc2)CCCC1	none
CCn1cc(/C=N/NC(=O)c2ccc3c(c2)OCO3)cn1	none
COc1ccccc1N(C(=O)c1ccncc1)c1nc(-c2ccc([N+](=O)[O-])cc2)cs1	none
NC(=O)C1CCN(CC(=O)NC2CCCc3ccccc32)CC1 (centres undefined)	none
Clc1cccc2c1Sc1ccccc1CC2N1CCNCC1 (centres undefined)	none
CC(C)[C@@H]1NC(=O)c2cc([N+](=O)[O-])cc(I)c2NCCCC[C@@H](C(=O)NC(CC(=O)O)C(N)=O)NC(=O)[C@H](CO)NC1=O (some centres undefined)	none
COc1ccc(NC(=O)C(C)N2C(=O)c3ccccc3C2=O)cc1S(=O)(=O)N1CCOCC1 (centres undefined)	none
O=C(/C=C/c1ccc(F)cc1)c1ccccc1Br	none

High-throughput results: PubChem BioAssay, Columbia University Molecular Screening Center
